NF-kB neuron act: activators of NF-kB expression in neurons, primary screen, cell-based, HTS; human neuronal cells, NF-kB reporter expression; active compounds read high; fold change at 12.5 µM; 190,000 compounds, 1.6% hits; AID 1239, 2008; in the data active means fold change above about 3.3
STAT1 blocker: STAT1 signaling inhibitors, primary screen, cell-based, HTS, luciferase reporter. inhibition, % at 5.5 µM. 200,000 compounds, 0.35% hits. NIH 3T3 STAT1-luciferase reporter, IFN-gamma, luminescence;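 active means inhibition above a set limit, the mean inhibition across all tested compounds plus 3 SD, cut at about 34% in these data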
STAT1 activator: STAT1 signaling activators, primary screen, cell-based, HTS, luciferase reporter; activation (% of control), % at 5.5 µM; 200,000 compounds, 2.6% hits; NIH 3T3 STAT1-luciferase reporter, IFN-gamma, luminescence; 100% = IFN-gamma alone, no compound;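 active means activation above the screen-wide mean activation plus 3 SD, cut at about 130% in these data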
STAT3 blocker: IL-6 driven STAT3 reporter inhibitors, primary screen, U3A cells, luciferase, luminescence, MLSCN library; IL-6 STAT3-luciferase reporter; host cell line lacks STAT1; inhibition, % at 5.5 µM; 190,000 compounds, 0.89% hits; AID 862, 2007;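 active means inhibition above the mean inhibition across all screened compounds plus 3 SD, cut at about 44% in these data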
APP 5'UTR act: activators of APP 5'UTR luciferase reporter, primary screen, SH-SY5Y cells; 190,000 compounds, 1% hits; SH-SY5Y APP 5'UTR luciferase reporter, luminescence; zero percent = DMSO vehicle wells; activation, % at 2 µM;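 active means activation above a set limit, based on mean plus 3 SD of controls, cut at about 140% in these data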
STAT3 activator: IL-6 driven STAT3 reporter potentiators, primary screen, U3A cells, luciferase, luminescence, MLSCN library | IL-6 STAT3-luciferase reporter; 100% = signal with IL-6 EC80 alone | activation (% of control), % at 5.6 µM | 190,000 compounds, 0.91% hits | AID 871, 2007;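 active means activation above the screen-wide mean of compound activation plus 3 SD, cut at about 130% in these data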
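Detection: reporter luminescence signal / Assay system: STAT1-lacking human U3A cells, STAT3 luciferase reporter / Incubation: compound pre-incubation 1 h before IL-6, then 6 h stimulation at 37 °C / Control set: IL-6-only high control / Read-out: % activation relative to IL-6 control / Probe or stimulus: Interleukin-6, 33 ng/mL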
Numbers stand for hits; n = inactive; x = no result shown. Sampled rows, rich in hits. Any-hit rate of the full collection: about 5.1%.

SMILES	NF-kB neuron act	STAT1 blocker	STAT1 activator	STAT3 blocker	APP 5'UTR act	STAT3 activator
Cc1ccc(/C=N/NC(=O)Nc2ccccc2)o1	n	n	148	n	n	n
COc1ccc(NC(=O)C2=Cc3cccc(OC)c3OC2)cc1	n	n	n	n	n	n
CC1Cc2ccccc2N1S(=O)(=O)c1cccc(C(=O)N2CCN(c3ncccn3)CC2)c1 (stereo unspecified)	n	n	n	n	n	n
CCOC(=O)C1=NNC2C(=O)N(C3CCCCC3)C(=O)C12 (stereo unspecified)	n	n	n	n	n	n
COc1ccccc1/C=C/C(=O)NC(=S)NCC1CCCO1 (stereo unspecified)	n	n	n	n	n	n
O=C(CNC(=O)c1ccc(Br)o1)OCC(=O)c1cccc([N+](=O)[O-])c1	n	n	n	n	n	n
N#Cc1cnc(Nc2nc3ccccc3o2)nc1-c1ccccc1	n	n	n	n	n	n
Cc1cc(C)c2c(N)c(C(=O)Nc3ncc(C)s3)sc2n1	n	87	n	108	n	n
CCn1c(/C=C2/C(=O)N(C)c3ccccc32)nc2ccccc2c1=O	n	n	n	n	n	n
CC(=O)Nc1ccc2nc(NC(=O)CCc3ccccc3)sc2c1	n	n	134.0	n	n	n
Cc1ccc(NC(=O)c2ccc(N3C(=O)C4CC=C(Cl)CC4C3=O)cc2)cc1 (stereo unspecified)	n	n	n	n	x	n
NS(=O)(=O)c1ccc(CCNC(=O)Cc2ccccc2[N+](=O)[O-])cc1	n	n	n	n	n	133.2
O=C1CCn2nc(-c3ccc(Cl)cc3)cc2N1	n	n	136	n	n	n
C/C(N)=C(/C#N)C(=O)CSc1cc(C)c2ccccc2n1	x	n	n	n	n	n
O=C(CSc1nc2ncc(Cl)cc2[nH]1)N(Cc1ccccc1)C1CCS(=O)(=O)C1 (stereo unspecified)	n	n	n	n	n	n
COc1ccc(C(C)(C)C)cc1NC(=O)c1cc(S(=O)(=O)N(C)C)ccc1N1CCCC1	n	n	n	n	n	n
Nc1nnc(-c2ccc(Cl)c(Cl)c2)s1	n	n	n	n	n	n
C=CCOn1c(=O)c(-c2cc3ccccc3o2)[n+]([O-])c2ccccc21	n	n	n	n	n	n
O=[N+]([O-])c1ccc(Nc2ccc3ccccc3c2)nc1	n	n	132.8	n	n	n
O=C(COc1ccc2ccccc2c1Br)N1CCN(c2ccccn2)CC1	n	n	n	n	n	n
CCc1ccc(Oc2cc(C)nc(N)n2)cc1	3.3	n	132	n	n	n
Clc1ccc(-c2nc3ccncc3[nH]2)cc1	n	n	141	n	n	n
CCC(=O)N/C(N)=N/c1nc(C)c2cc(OC)ccc2n1	n	n	134	n	n	n
COc1ccc(NC(=O)c2cccnc2Nc2ccc(OC)cc2)cc1	n	n	n	n	n	n
Cc1ccc(C#N)c(SCC(=O)Nc2nccs2)n1	n	n	n	n	175	n
SMILES	NF-kB neuron act	STAT1 blocker	STAT1 activator	STAT3 blocker	APP 5'UTR act	STAT3 activator
Cc1ccc(NC(=S)N/N=C2\CCCCC2C)cc1 (stereo unspecified)	n	n	n	n	n	n
O=C(/C=C/c1ccc2c(c1)OCO2)c1ccc[nH]1	n	n	n	n	188.2	n
O=C(Nc1cccc(-c2nc3ccccc3s2)c1)c1cccs1	n	n	140	n	n	n
CCOC(=O)c1cc(C(=O)Nc2ccc(C)c(F)c2)nn1C	n	n	135	n	n	n
CCCNC(=O)c1cc(-c2ccco2)on1	4.9	n	n	n	n	n
O=C(Nc1ccc([N+](=O)[O-])cc1)Nc1ccc2c(c1)OCCO2	4.5	n	134	n	n	n
OCC[C@H]1C[C@H](O)[C@@H](O)[C@@]2(CCCCO2)O1	n	n	n	n	n	n

Screens from PubChem.
